PRMT1 FP inh: inhibitors of human PRMT1; actives 1.3% (n = 370,000); AID 652257; inhibition, % at 2.79 µM; recombinant PRMT1, activity-based probe fluorescence polarization;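 active = inhibition above about 21% made by adding two undisclosed values, limit read from the data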
PAD4 FP inh: inhibitors of human PAD4 | Q9UM07 | recombinant PAD4, RCA probe fluorescence polarization | inhibition, % at 6.36 µM | actives 0.41% (n = 330,000) | AID 485272;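 active = percent inhibition above a cutoff equal to the mean of all tested compounds plus 3 SD, cut at about 15% in these data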;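 also: 0% = PAD4 with RCA probe and DMSO and 100% = probe without PAD4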
RBBP9 inhibitor: human RBBP9 hydrolase inhibition | recombinant RBBP9, FP-Rh probe fluorescence polarization | inhibition, % at 7.94 µM | actives 0.2% (n = 220,000);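 active = inhibition above the campaign mean of all tested compounds plus 3 SD, cut at about 14% in these data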;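 also: plate controls were DMSO wells with RBBP9 for no effect and wells lacking RBBP9 protein for full effect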
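Measured by: FP readout at 525/598 nm; material: recombinant human RBBP9; also added: Serine-hydrolase probe FP-Rh, 375 nM pre-mixing; medium: Tris buffer pH 8.0, NaCl, Pluronic; replication: one well per compound; doses: one concentration, 7.94 µM nominal, 0.794% DMSO; timing: preincubation 30 min plus labeling 45 min at 25 °C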
GSTO1 counter: GSTO1 inhibition, counter-screen for RBBP9 inhibitors | recombinant GSTO1, activity-based probe fluorescence polarization | inhibition, % at 5.96 µM | actives 1.1% (n = 300,000) | AID 1974;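 active = inhibition above the campaign mean inhibition plus 3 SD, cut at about 35% in these data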;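 also: 0% = GSTO1-1 with DMSO and 100% = wells lacking GSTO1-1 enzyme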
SIAE inh: blocks human sialic acid acetylesterase | SIAE FP-Rh probe binding, fluorescence polarization | AID 1053197 | actives 0.69% (n = 370,000) | inhibition, % at 9.66 µM | Q9HAT2;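 active = inhibition above a cutoff: mean of compounds within the control limits plus 3 SD of those, cut at about 17% in these data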;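 also: 0% = plate median of compound wells and 100% = probe without SIAE protein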
Target sequence (Q9HAT2 whole entry, looked up): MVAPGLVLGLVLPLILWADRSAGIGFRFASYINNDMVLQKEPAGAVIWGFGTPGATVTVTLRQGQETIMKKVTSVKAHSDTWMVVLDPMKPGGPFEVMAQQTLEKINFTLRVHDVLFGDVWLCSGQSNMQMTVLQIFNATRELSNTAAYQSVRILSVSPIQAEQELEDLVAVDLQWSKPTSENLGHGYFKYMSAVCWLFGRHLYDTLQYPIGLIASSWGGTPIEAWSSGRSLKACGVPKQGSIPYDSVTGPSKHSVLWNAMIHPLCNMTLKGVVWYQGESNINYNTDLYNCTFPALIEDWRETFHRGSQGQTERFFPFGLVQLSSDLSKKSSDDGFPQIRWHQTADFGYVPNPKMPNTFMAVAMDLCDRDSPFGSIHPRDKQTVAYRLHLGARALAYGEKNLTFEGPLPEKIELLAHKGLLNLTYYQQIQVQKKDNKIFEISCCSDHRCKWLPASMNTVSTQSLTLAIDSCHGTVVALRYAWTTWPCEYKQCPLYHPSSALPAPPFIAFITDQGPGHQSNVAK
PRMT1 inh conf: PRMT1 (human) inhibition, FP confirmation. shares compounds with PRMT1 FP inh. recombinant His-PRMT1, activity-based probe fluorescence polarization. inhibition, % at 2.79 µM. actives 42% (n = 3,300);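 active = mean inhibition across replicates above the hit cutoff derived for the earlier primary screen, cut at about 22% in these data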
Active calls of the source: *. This is a sample that favours compounds with a hit; in the whole collection about 2.7% have one here.

What do the screens show for `CCOC(=O)c1c(/N=C/c2c(O)n(-c3ccccc3F)c(=S)[nH]c2=O)sc2c1CCCC2`?
PRMT1 FP inh: 42*; PAD4 FP inh: -8; RBBP9 inhibitor: 2; GSTO1 counter: -44; SIAE inh: -44; PRMT1 inh conf: 15

How did Cc1ccccc1CCNCc1cc2cccc(C)c2[nH]c1=O do in these assays?
PRMT1 FP inh: 5; PAD4 FP inh: -3; GSTO1 counter: 1; SIAE inh: 6

What do the screens show for `Cc1cc(/C=C2\C(=O)NC(=O)N(Cc3ccccc3)C2=O)c(C)n1-c1ccc(Cl)c(C(=O)O)c1`?
PRMT1 FP inh: 28*; PAD4 FP inh: -1; RBBP9 inhibitor: -15; GSTO1 counter: 18; SIAE inh: -5; PRMT1 inh conf: 12

What do the screens show for `CN1C(=O)/C(=C/c2ccc(N3CCCCCC3)o2)C(=O)NC1=S`?
PRMT1 FP inh: -8; PAD4 FP inh: -2; RBBP9 inhibitor: -12; GSTO1 counter: -11; SIAE inh: -47

What do the screens show for `O=C1NC(=O)N(Cc2ccccc2)C(=O)/C1=C/N1CCCc2ccccc21`?
PRMT1 FP inh: 28*; PAD4 FP inh: -1; RBBP9 inhibitor: -3; GSTO1 counter: 33; SIAE inh: 3; PRMT1 inh conf: -8

What do the screens show for `CN1C(=O)/C(=C/C=C/c2ccco2)C(=O)NC1=S`?
PRMT1 FP inh: 40*; PAD4 FP inh: -13; RBBP9 inhibitor: -10; GSTO1 counter: 17; SIAE inh: -75; PRMT1 inh conf: 57*

Results for Cc1cccc(N2C(=O)NC(=O)/C(=C\C=C\c3ccco3)C2=O)c1 ?
PRMT1 FP inh: 36*; PAD4 FP inh: -7; RBBP9 inhibitor: 0; GSTO1 counter: -2; SIAE inh: -14; PRMT1 inh conf: 1

How did CCN(CC)C(=O)N[C@H]1C[C@@H]2c3cccc4[nH]cc(c34)C[C@H]2N(C)C1 do in these assays?
PRMT1 FP inh: 15; PAD4 FP inh: -6; RBBP9 inhibitor: -7; GSTO1 counter: 5; SIAE inh: 9

What do the screens show for `CNC(C(=O)c1ccccc1)C(OC)c1ccc(C)cc1` (stereo not drawn)?
PRMT1 FP inh: -2; PAD4 FP inh: -1; RBBP9 inhibitor: -8; GSTO1 counter: 3; SIAE inh: -5

What do the screens show for `CN1C[C@H](CNC(=O)OCc2ccccc2)C[C@@H]2c3cccc4c3c(cn4C)C[C@H]21`?
PRMT1 FP inh: 39*; PAD4 FP inh: 2; RBBP9 inhibitor: 0; GSTO1 counter: 3; SIAE inh: 6; PRMT1 inh conf: 7

How did CC(C)OC(=O)c1c(N)n(Cc2ccco2)c2nc3ccccc3nc12 do in these assays?
PRMT1 FP inh: 7; PAD4 FP inh: -14; RBBP9 inhibitor: -4; GSTO1 counter: 5; SIAE inh: 3

Results for CCOc1cc(CNCCc2c[nH]c3ccccc23)cc(Cl)c1OC ?
PRMT1 FP inh: 3; PAD4 FP inh: -1; RBBP9 inhibitor: -4; GSTO1 counter: 0; SIAE inh: 0

Results for CNc1cc(Cl)c2nonc2c1[N+](=O)[O-] ?
PRMT1 FP inh: 57*; RBBP9 inhibitor: 2; SIAE inh: 4; PRMT1 inh conf: 25*

Results for CN(C)c1ccc(C=C2C(=O)NC(=O)NC2=O)cc1 ?
PRMT1 FP inh: 7; SIAE inh: 1

Results for CC(=NCc1ccco1)c1c(O)n(-c2ccc(Cl)cc2)c(=O)[nH]c1=O ?
PRMT1 FP inh: -3; PAD4 FP inh: -2; RBBP9 inhibitor: -7; GSTO1 counter: -1; SIAE inh: 1

Results for COC(=O)C1=C(c2cccc(OC)c2OC)C[C@@H]2CC[C@H]1N2C(=O)NCc1ccc(C(F)(F)F)cc1 ?
PRMT1 FP inh: 2; PAD4 FP inh: -1; GSTO1 counter: -1; SIAE inh: -3

What do the screens show for `Cc1ccc(/C=C2\C(=O)NC(=S)N(c3cccc(F)c3)C2=O)o1`?
PRMT1 FP inh: 29*; PAD4 FP inh: -18; GSTO1 counter: 1; SIAE inh: 3; PRMT1 inh conf: 57*

Results for NC(=O)c1cn(C2CCCCC2)c2ccccc2c1=O ?
PRMT1 FP inh: 0; PAD4 FP inh: -2; GSTO1 counter: 4; SIAE inh: -5

How did COc1ccc(OC)c(N2C(=O)NC(=O)C(CCc3ccncc3)(CCc3ccncc3)C2=O)c1 do in these assays?
PRMT1 FP inh: 0; PAD4 FP inh: 7; RBBP9 inhibitor: 1; GSTO1 counter: 3; SIAE inh: 14

How did O=c1[nH]c(=O)n(C2CCCCC2)c(O)c1C1NCCc2ccccc21 (stereo not drawn) do in these assays?
PRMT1 FP inh: 28*; PAD4 FP inh: -8; RBBP9 inhibitor: -8; GSTO1 counter: 22; SIAE inh: -3; PRMT1 inh conf: 2

Results for COc1ccc(OC)c(N2C(=O)/C(=C/c3ccco3)C(=O)NC2=S)c1 ?
PAD4 FP inh: -4; GSTO1 counter: -2

Results for CC(C)N1OC2CC1c1nc3ccccc3n1C2 (stereo not drawn) ?
PRMT1 FP inh: 3; PAD4 FP inh: 7; GSTO1 counter: 3; SIAE inh: 5

Results for CCOC(=O)[C@]12Cc3c(cc(OC)c(OC)c3OC)[C@H]1N(C1CCCCC1)C(=O)c1ccccc12 ?
PRMT1 FP inh: 1; SIAE inh: 7

Results for Nc1ccc(Cl)cc1 ?
PRMT1 FP inh: -4; SIAE inh: 4

How did NC(=O)CSP(=O)(c1ccccc1)c1ccccc1 do in these assays?
PRMT1 FP inh: 38*; PAD4 FP inh: 2; RBBP9 inhibitor: -6; GSTO1 counter: 7; SIAE inh: 3; PRMT1 inh conf: 65*

What do the screens show for `CCOC(=O)C1SC2(C(F)F)CC1(O)c1c(c(OC)c3occc3c1OC)O2` (stereo not drawn)?
PRMT1 FP inh: 29*; PAD4 FP inh: 1; RBBP9 inhibitor: 3; GSTO1 counter: 5; SIAE inh: 3; PRMT1 inh conf: 15

Results for CC(C)CCn1c(N)c(C(=O)NCc2cccs2)c2nc3ccccc3nc21 ?
PAD4 FP inh: -4; RBBP9 inhibitor: -9; GSTO1 counter: 3

Results for Cc1c(C=C2C(=O)NC(=O)NC2=O)c(=O)n(-c2ccccc2)n1C ?
PRMT1 FP inh: 6; PAD4 FP inh: -2; RBBP9 inhibitor: -9; GSTO1 counter: -3; SIAE inh: -6

What do the screens show for `COCCOC(=O)c1c(N)n(Cc2ccco2)c2nc3ccccc3nc12`?
PRMT1 FP inh: 30*; PAD4 FP inh: -20; RBBP9 inhibitor: -4; GSTO1 counter: 21; SIAE inh: -5; PRMT1 inh conf: 11

Results for Cn1cccc1/C=C1\C(=O)NC(=O)N(Cc2ccco2)C1=O ?
PRMT1 FP inh: 31*; RBBP9 inhibitor: -4; SIAE inh: 4; PRMT1 inh conf: 22*

How did COCOC1CCC2C3CCC4=CC(=O)CCC4=C3C=CC12C (stereo not drawn) do in these assays?
PRMT1 FP inh: 4; SIAE inh: 5
